Published values of several laboratories.
Lines come from different studies, so protocols differ.
Effect on: cell growth or viability

SMILES | cell line | assay | setting | quantity | result
CCCCC(=O)Nc1ccc(-c2ccc3ncn(CCCF)c(=O)c3c2)cn1 | HCC827 | CCK-8 | 72 h | IC50 | 92 nM
Cc1nc(Nc2ncc(C(=O)Nc3c(C)cccc3Cl)s2)cc(N2CC[C@H](O)C2)n1 | KU812 | ATP luminescence | 10 µM, 72 h | inhibition | 97%
CN(C)CCNC(=O)c1ccc(-c2nc3ccc4[nH]ncc4c3c3c2CCCCC3)cc1 | HCC827 | – | 72 h | GI50 | 3040 nM
O=C(Nc1ccc(-c2ccc3ncn(Cc4ccccc4)c(=O)c3c2)cn1)c1ccc(F)cc1 | HCC827 | CCK-8 | 72 h | IC50 | > 10000 nM
CN(C)CCNC(=O)c1ccc(-c2nc3ccc4[nH]ncc4c3c3c2CCCCC3)c(F)c1 | HCC827 | – | 72 h | GI50 | 985 nM
Cc1nc(NC(=O)N2CCC[C@H]2C(N)=O)sc1-c1ccnc(C(C)(C)C(F)(F)F)c1 | BFTC-909 | ATP luminescence | 5 days | EC50 | 5560 nM
CCCCC(=O)Nc1ccc(-c2ccc3ncn(CCF)c(=O)c3c2)cn1 | HCC827 | CCK-8 | 72 h | IC50 | 360 nM
CN(C)CCNC(=O)c1ccc(-c2nc3ccc4[nH]ncc4c3c3c2CCCC3)cc1 | HCC827 | – | 72 h | GI50 | 1040 nM
C[C@H](Nc1ccc2c(c1)OCCn1cc(N3C(=O)OC[C@H]3C(F)F)nc1-2)C(N)=O | BFTC-909 | ATP luminescence | 5 days | EC50 | 342 nM
